Converted amounts (≈) assume the structure as drawn. The source made the active and inactive calls. The rule behind the calls is not given here.
Tests used:
Homo sapiens [1] = assay: Suppression of calcium ionophore-stimulated LTB4 production in po dosed human blood administered as single dose; assay type: functional, organism-based
Method in brief: (§1)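 Fresh blood drawn from healthy volunteers dosed with an oral suspension. Single doses were 25–1200 mg (SAD). Multiple dosing was 60, 180, 300 or 600 mg once daily for 10 days (MAD). LTB4 was measured after ex vivo calcium ionophore stimulation, relative to baseline.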

Canis familiaris [2] = assay: Ex vivo inhibition of FLAP in po dosed Beagle dog assessed as reduction in ionophore-stimulated LTB4 production administered daily for 3 consecutive days measured during compound dosing by LC-MS/MS analysis; assay type: functional, organism-based; conditions: Canis lupus familiaris
Method in brief: (§2)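 Beagle dogs were given oral doses once daily for 3 consecutive days at 0.02, 0.09 or 0.2 mg/kg (n=3 per dose). Blood was stimulated ex vivo with calcium ionophore, and LTB4 production was measured during dosing and up to 24 h after the last dose. Results were baseline-corrected, plotted with plasma concentration and reported as medians.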

[3] = target: T1, Prostaglandin G/H synthase 2 (Homo sapiens) (UniProt P35354); assay: Activity at COX2 in human whole blood assessed as effect on LPS-induced PGE2 production preincubated for 15 mins followed by LPS-stimulation and measured after overnight incubation by EIA; assay type: tissue-based
T1 sequence (whole entry): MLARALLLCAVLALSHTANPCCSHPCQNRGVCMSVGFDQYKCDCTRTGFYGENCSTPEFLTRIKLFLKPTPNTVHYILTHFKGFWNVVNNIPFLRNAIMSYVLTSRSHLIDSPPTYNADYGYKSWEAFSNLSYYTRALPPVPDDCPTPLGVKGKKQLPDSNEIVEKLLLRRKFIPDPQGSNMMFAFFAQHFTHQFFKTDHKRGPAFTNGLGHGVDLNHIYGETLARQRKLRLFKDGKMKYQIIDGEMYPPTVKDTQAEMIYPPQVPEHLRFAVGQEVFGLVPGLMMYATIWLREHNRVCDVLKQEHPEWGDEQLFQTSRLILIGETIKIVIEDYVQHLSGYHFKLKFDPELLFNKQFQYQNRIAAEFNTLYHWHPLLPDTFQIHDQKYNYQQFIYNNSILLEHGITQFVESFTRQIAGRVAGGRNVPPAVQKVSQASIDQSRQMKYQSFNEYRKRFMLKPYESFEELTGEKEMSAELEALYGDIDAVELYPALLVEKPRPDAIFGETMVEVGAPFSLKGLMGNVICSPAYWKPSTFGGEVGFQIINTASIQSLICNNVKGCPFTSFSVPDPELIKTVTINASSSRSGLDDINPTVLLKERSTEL

Canis familiaris [4] = assay: Ex vivo inhibition of FLAP in Beagle dog assessed as reduction in ionophore-stimulated LTB4 production at 0.02 to 0.2 mg/kg, po administered daily for 3 consecutive days measured 24 hrs post-last dose by LC-MS/MS analysis; assay type: functional, organism-based; conditions: Canis lupus familiaris; method in brief: as §2
Homo sapiens [5] = assay: Suppression of urine LTE4 level in po dosed human administered as single dose; assay type: functional, organism-based
Method in brief: (§3)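 Endogenous urinary LTE4 measured relative to baseline in healthy volunteers. Subjects received an oral suspension as single doses of 25–1200 mg, or 60–600 mg once daily for 10 days.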

Canis familiaris [6] = assay: Ex vivo reversible inhibition of FLAP in Beagle dog assessed as reduction in ionophore-stimulated LTB4 production at 0.18 mg/kg, po on day1 and 0.09 mg/kg, po on day 3 measured after 48 hrs; assay type: functional, organism-based; conditions: Canis lupus familiaris
Method in brief: (§4)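 Two beagle dogs were given two oral doses 48 h apart: 0.18 mg/kg on day 1 and 0.09 mg/kg on day 3. LTB4 production in calcium ionophore-stimulated blood was followed ex vivo after each dose, including 48 h after the second dose, and compared with baseline.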

Homo sapiens [7] = assay: Suppression of urine LTE4 level in po dosed human administered daily for 10 days; assay type: functional, organism-based; method in brief: as §3
Canis familiaris [8] = assay: Ex vivo inhibition of FLAP in Beagle dog assessed as reduction in LTE4 level in urine at 0.09 to 0.2 mg/kg, po administered daily for 3 consecutive days measured 24 hrs post-last dose by colorimetric method; assay type: functional, Canis lupus familiaris
Method in brief: (§5)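 Urinary LTE4 was measured at baseline and over the final 24 h of dosing in beagle dogs given oral doses once daily for 3 consecutive days (0.02, 0.09 or 0.2 mg/kg, n=3 per dose). Dogs with baseline uLTE4 below the LOQ were excluded. Inhibition was expressed relative to each dog's own baseline.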

THP-1 = assay: Cytotoxicity against human THP1 cells assessed as reduction in cell viability measured after 48 hrs by resazurin assay; assay type: cell-based; conditions: THP-1, 48 h
Canis familiaris [9] = assay: Ex vivo inhibition of FLAP in Beagle dog assessed as reduction in ionophore-stimulated LTB4 production at 0.18 mg/kg, po on day1 and 0.09 mg/kg, po on day 3 measured after 4 to 9 hrs relative to control; assay type: functional, Canis lupus familiaris; method in brief: as §4
Homo sapiens [10] = assay: Suppression of calcium ionophore-stimulated LTB4 production in human assessed as Cmin required to show >80% reduction in plasma LTB4 levels at 60 to 1200 mg, po administered as single dose measured after 24 hrs; assay type: functional
Canis familiaris [11] = assay: Ex vivo inhibition of FLAP in po dosed Beagle dog assessed as reduction in ionophore-stimulated LTB4 production; assay type: functional, Canis lupus familiaris
[12] = target: Prostaglandin G/H synthase 1 (Homo sapiens) (UniProt P23219); assay: Activity at COX1 in human whole blood assessed as effect on […] production by EIA; assay type: tissue-based
HepG2 = assay: Cytotoxicity against human HepG2 cells assessed as reduction in ATP depletion in presence of glucose/galactose; assay type: cell-based
Canis familiaris [13] = assay: Ex vivo inhibition of FLAP in Beagle dog assessed as reduction in ionophore-stimulated LTB4 production at 0.9 mg/kg, po measured within 2.5 hrs relative to control; assay type: functional, Canis lupus familiaris
Method in brief: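 Two beagle dogs were given a single oral dose of 0.9 mg/kg. LTB4 production in calcium ionophore-stimulated blood was followed ex vivo over time and compared with pre-dose baseline.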

Canis familiaris [14] = assay: Ex vivo inhibition of FLAP in Beagle dog assessed as reduction in LTE4 level in urine at 0.02 mg/kg, po administered daily for 3 consecutive days measured 24 hrs post-last dose by colorimetric method relative to control; assay type: functional; conditions: Canis lupus familiaris; method in brief: as §5
Homo sapiens [15] = assay: Suppression of calcium ionophore-stimulated LTB4 production in po dosed human blood administered daily for 10 days; assay type: functional, organism-based; method in brief: as §1
Canis lupus familiaris = species on record: Canis lupus familiaris; assay: Inhibition of FLAP in dog whole blood assessed as reduction in calcium ionophore-stimulated LTB4 production; assay type: tissue-based
[16] = target: T2, Arachidonate 5-lipoxygenase-activating protein (Homo sapiens) (UniProt P20292); assay: Inhibition of FLAP in human whole blood assessed as reduction in calcium ionophore-stimulated LTB4 production preincubated for 4 hrs followed by calcium ionophore stimulation and measured after 20 mins by EIA; assay type: tissue-based
T2 sequence (whole entry): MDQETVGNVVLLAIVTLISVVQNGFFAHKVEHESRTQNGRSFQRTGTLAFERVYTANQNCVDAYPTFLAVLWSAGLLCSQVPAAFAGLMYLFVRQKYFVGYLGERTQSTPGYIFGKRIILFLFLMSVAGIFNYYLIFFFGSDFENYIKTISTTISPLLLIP
Method in brief: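 Fresh human whole blood was incubated with compound for 4 h, then stimulated with calcium ionophore, and LTB4 production was measured as the 5-LO pathway read-out. IC50 was also converted to a free value: IC50 × (Fu/100), where Fu = 100 − human plasma protein binding (%).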

[17] = Mutagenicity in Salmonella typhimurium TA100 in absence of rat S9 fraction by Ames test; assay type: toxicity; conditions: salmonella enterica subsp. enterica serovar typhimurium
Method in brief: (§6)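 Ames bacterial mutagenicity test in S. typhimurium TA98 and TA100. Run with and without metabolic activation by rat S9 fraction.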

[18] = Mutagenicity in Salmonella typhimurium TA100 in presence of rat S9 fraction by Ames test; assay type: toxicity, subcellular; conditions: salmonella enterica subsp. enterica serovar typhimurium; method in brief: as §6
[19] = Aqueous solubility of the compound in pH 7.4 phosphate buffer measured after 24 hrs by LC-MS/MS-based shake flask method; assay type: physicochemical
[20] = Intrinsic clearance in rat hepatocytes assessed per million cells at 1 uM measured after 2 to 60 mins by LC-MS/MS analysis; assay type: ADME, cell-based, Hepatocyte; conditions: read-out: CLH
Method in brief: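 Rat hepatocyte incubation of the compound; intrinsic clearance measured after incubation.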

[21] = Octanol-phosphate buffer partition co-efficient, log D of the compound at pH 7.4 after 2 hrs by LC-MS/MS-based shake flask method; assay type: physicochemical
Method in brief: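 Distribution between octanol and water at pH 7.4.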

[22] = Mutagenicity in Salmonella typhimurium TA98 in presence of rat S9 fraction by Ames test; assay type: toxicity, subcellular; conditions: salmonella enterica subsp. enterica serovar typhimurium; method in brief: as §6
[23] = Mutagenicity in Salmonella typhimurium TA98 in absence of rat S9 fraction by Ames test; assay type: toxicity; conditions: salmonella enterica subsp. enterica serovar typhimurium; method in brief: as §6
[24] = Passive apparent permeability across apical to basolateral side in human Caco2 cells at pH 6.5; assay type: ADME, cell-based; conditions: Caco-2, pH 6.5
Method in brief: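 Passive permeability across Caco-2 monolayers, measured in the A to B direction at pH 6.5.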

[25] = Intrinsic clearance in human hepatocytes assessed per million cells at 1 uM measured after 2 to 60 mins by LC-MS/MS analysis; assay type: ADME, cell-based, Hepatocyte; conditions: read-out: CLH
[26] = target: T3, Arachidonate 5-lipoxygenase-activating protein (Homo sapiens, UniProt P20292); assay: Inhibition of [3H]MK0591 binding to human FLAP expressed in […] cell membranes measured after 60 to 80 mins by microbeta scintillation counting method
T3 sequence (P20292 whole entry): T2 sequence (whole entry)

Sequence of Prostaglandin G/H synthase 1 (Homo sapiens) (P23219 whole entry): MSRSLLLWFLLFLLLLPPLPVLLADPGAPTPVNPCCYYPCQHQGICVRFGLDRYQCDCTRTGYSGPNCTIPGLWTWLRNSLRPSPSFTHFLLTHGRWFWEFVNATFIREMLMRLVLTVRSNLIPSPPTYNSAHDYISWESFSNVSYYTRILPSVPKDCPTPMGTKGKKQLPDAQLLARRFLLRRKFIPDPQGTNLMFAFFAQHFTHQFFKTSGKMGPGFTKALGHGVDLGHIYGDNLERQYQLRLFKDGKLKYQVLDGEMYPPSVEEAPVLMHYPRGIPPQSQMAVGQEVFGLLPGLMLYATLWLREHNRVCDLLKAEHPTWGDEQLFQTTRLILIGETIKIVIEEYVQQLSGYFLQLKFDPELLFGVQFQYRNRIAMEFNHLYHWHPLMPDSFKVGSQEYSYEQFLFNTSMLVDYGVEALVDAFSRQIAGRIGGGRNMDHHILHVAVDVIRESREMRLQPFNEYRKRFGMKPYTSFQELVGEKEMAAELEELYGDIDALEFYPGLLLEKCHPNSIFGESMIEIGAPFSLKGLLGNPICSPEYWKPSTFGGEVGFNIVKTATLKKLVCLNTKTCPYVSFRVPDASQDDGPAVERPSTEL

Structure (SMILES) | fIC50 [16] | Activity [17] | Activity [18] | solubility thermodynamic at 24 h [19] | hepatocyte CLint at 1 µM [20] | logD at 2 h [21] | Activity [22] | Activity [23] | Papp A→B [24] | hepatocyte CLint at 1 µM [25] | other results
Cc1cc(-c2ccc(C(=O)[C@@H]3CCCC[C@H]3C(=O)Nc3cnn4c3C(=O)NCC4)cc2)n[nH]1 | 2 nM |  |  |  |  |  |  |  |  |  | Activity (Homo sapiens [1]): Dose-dependent effect; inhibition (Canis familiaris [2]): Dose-dependent effect; Activity [3]: inactive; inhibition (Canis familiaris [4]): inactive; Activity (Homo sapiens [5]): Dose-dependent effect; inhibition (Canis familiaris [6]): Active; Activity (Homo sapiens [7]): Dose-dependent effect; inhibition (INH) (Canis familiaris [8]): 100%; IC50 (THP-1): > 250 µM; %max (Canis familiaris [9]): >90%; Cmin (Homo sapiens [10]): >15 nM; fIC50 (Canis familiaris [11]): 0.1 nM; Activity [12]: inactive; IC50 (HepG2): > 250 µM; %max (Canis familiaris [13]): >90%; inhibition in vivo at 0.02 mg/kg (Canis familiaris [14]): 60%; Activity (Homo sapiens [15]): Dose-dependent effect; fIC50 (Canis lupus familiaris): 1 nM
CCn1ncc(NC(=O)[C@@H]2CCCC[C@H]2C(=O)c2ccc(-c3cc(C)n[nH]3)cc2)c1C(N)=O | 16 nM | Toxic | Toxic | 329 µM (≈ 148 µg/mL) | 8.6 µL/min/1e6 cells | 2.9 | Toxic | Toxic | 9.2 ×10⁻⁶ cm/s | 4.9 µL/min/1e6 cells | 
Cc1cc(-c2ccc(C(=O)[C@@H]3CCCC[C@H]3C(=O)Nc3cnn(CC(N)=O)c3)cc2)[nH]n1 | 487 nM |  |  | 496 µM (≈ 216 µg/mL) |  | 2.1 |  |  |  |  | IC50 [26]: 241 nM
Cc1cc(-c2ccc(C(=O)[C@@H]3CCCC[C@H]3C(=O)Nc3c(C(N)=O)n[nH]c3C)cc2)[nH]n1 |  |  |  | 402 µM (≈ 175 µg/mL) | 14.4 µL/min/1e6 cells | 2.3 |  |  | 0.15 ×10⁻⁶ cm/s | 6.7 µL/min/1e6 cells | 
Cc1cc(-c2ccc(C(=O)[C@@H]3CCCC[C@H]3C(=O)Nc3cn(C)nc3C(N)=O)cc2)n[nH]1 |  | Non-Toxic | Non-Toxic | 60 µM (≈ 26.1 µg/mL) | 14 µL/min/1e6 cells |  | Non-Toxic | Non-Toxic |  | 12.4 µL/min/1e6 cells | 
Cc1cc(-c2ccc(C(=O)[C@@H]3CCCC[C@H]3C(=O)Nc3c(C(N)=O)n[nH]c3C)cc2)n[nH]1 | 96 nM |  |  |  |  |  |  |  |  |  | 

— ChEMBL document CHEMBL4393654, “Discovery and Early Clinical Development of an Inhibitor of 5-Lipoxygenase Activating Protein (AZD5718) for Treatment of Coronary Artery Disease” (J Med Chem, 2019)
